In data set [1] the target is T1, Amine oxidase [flavin-containing] A (Homo sapiens, UniProt P21397).
T1 sequence (P21397 whole entry): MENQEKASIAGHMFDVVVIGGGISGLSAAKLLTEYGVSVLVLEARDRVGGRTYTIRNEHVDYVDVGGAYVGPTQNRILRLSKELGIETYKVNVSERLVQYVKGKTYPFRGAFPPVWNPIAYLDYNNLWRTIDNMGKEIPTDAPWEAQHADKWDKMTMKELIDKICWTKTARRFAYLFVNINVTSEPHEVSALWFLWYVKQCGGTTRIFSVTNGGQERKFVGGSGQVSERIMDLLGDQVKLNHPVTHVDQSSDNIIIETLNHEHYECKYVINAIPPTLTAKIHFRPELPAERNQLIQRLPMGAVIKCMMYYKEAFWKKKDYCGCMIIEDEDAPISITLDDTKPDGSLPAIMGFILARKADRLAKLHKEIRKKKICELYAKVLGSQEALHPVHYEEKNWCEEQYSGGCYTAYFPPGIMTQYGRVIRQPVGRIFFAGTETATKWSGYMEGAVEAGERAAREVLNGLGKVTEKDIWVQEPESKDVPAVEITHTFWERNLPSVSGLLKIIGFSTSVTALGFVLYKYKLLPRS
Put plainly: Inhibition of recombinant human MAO-A using kynuramine as substrate after 20 mins by fluorescence spectrophotometric analysis. A digest of the protocol:
(§1)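 Recombinant human enzyme incubated with kynuramine and test inhibitor at 37 °C for 20 min; stopped with 2 N NaOH. The 4-hydroxyquinoline product is read at endpoint by fluorescence in alkaline medium. Inhibitor-free controls run each time.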

Data set [2] concerns the target T2, Amine oxidase [flavin-containing] B (Homo sapiens, UniProt P27338).
T2 sequence (P27338 whole entry): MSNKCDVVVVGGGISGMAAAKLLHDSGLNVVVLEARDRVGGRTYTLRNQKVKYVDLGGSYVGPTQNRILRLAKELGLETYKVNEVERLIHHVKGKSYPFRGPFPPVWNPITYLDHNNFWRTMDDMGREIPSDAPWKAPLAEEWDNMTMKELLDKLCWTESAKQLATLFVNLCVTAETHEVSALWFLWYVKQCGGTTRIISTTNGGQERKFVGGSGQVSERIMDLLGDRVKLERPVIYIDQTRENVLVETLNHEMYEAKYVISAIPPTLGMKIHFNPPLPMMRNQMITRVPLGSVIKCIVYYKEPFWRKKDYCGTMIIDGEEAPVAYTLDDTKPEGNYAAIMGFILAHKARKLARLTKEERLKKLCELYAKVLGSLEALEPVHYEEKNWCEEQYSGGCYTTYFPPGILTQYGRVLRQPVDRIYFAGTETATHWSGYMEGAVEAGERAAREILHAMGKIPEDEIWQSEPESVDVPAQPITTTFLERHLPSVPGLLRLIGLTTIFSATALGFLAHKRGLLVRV
Put plainly: Inhibition of recombinant human MAO-B using kynuramine as substrate after 20 mins by fluorescence spectrophotometric analysis. A digest of the protocol:
as §1

For data set [3], the species on record is Homo sapiens. Briefly: Selectivity index, ratio of IC50 for recombinant human MAO-A to IC50 for recombinant human MAO-B. The method in brief: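 Ratio of IC50 for MAO-A to IC50 for MAO-B. Both are from the kynuramine fluorescence assay with recombinant human enzymes (37 °C, 20 min, endpoint 4-hydroxyquinoline).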
Data set [4] concerns the target T3, Amine oxidase [flavin-containing] B (Rattus norvegicus, UniProt P19643).
T3 sequence (P19643 whole entry): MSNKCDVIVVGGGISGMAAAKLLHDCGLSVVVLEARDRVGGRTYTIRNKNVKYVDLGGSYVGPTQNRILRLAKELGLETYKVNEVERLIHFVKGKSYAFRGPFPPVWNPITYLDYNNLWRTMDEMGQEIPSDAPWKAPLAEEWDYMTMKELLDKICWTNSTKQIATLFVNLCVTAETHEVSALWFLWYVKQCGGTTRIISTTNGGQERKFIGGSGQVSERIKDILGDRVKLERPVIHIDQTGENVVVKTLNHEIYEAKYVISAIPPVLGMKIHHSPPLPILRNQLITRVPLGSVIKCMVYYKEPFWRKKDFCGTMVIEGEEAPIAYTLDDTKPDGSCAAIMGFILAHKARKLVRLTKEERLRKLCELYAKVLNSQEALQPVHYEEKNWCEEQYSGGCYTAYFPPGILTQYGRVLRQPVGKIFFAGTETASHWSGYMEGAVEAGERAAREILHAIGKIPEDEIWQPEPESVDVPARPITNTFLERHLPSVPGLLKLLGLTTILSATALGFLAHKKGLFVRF
Briefly: Inhibition of Sprague-Dawley rat brain mitochondrial MAO-B using DMAPEA as substrate by HPLC analysis.

The target of data set [5] is T1, Amine oxidase [flavin-containing] A. Briefly: Irreversible inhibition of recombinant human MAO-A assessed as residual activity pre-incubated at 4 times IC50 for 15 mins followed by dialysis for 24 hrs and subsequent kynuramine addition measured after 20 mins by fluorescence spectrophotometric analysis relative to untreated control.
Data set [6] shares this target. Briefly: Reversible inhibition of recombinant human MAO-A assessed as residual activity pre-incubated at 4 times IC50 for 15 mins followed by kynuramine addition measured after 20 mins by fluorescence spectrophotometric analysis relative to untreated control. A digest of the protocol:
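Undialysed comparison: MAO-A is pre-incubated 15 min with inhibitor at 4 × IC50 without dialysis. Residual activity is measured after kynuramine addition as in the IC50 assay (37 °C, 20 min, 2 N NaOH stop, fluorescence of 4-hydroxyquinoline). It is expressed relative to the inhibitor-free control.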

Data set [7] shares this target. Briefly: Reversible inhibition of recombinant human MAO-A assessed as residual activity pre-incubated at 4 times IC50 for 15 mins followed by dialysis for 24 hrs and subsequent kynuramine addition measured after 20 mins by fluorescence spectrophotometric analysis relative to untreated control.
In data set [8] the target is T4, Amine oxidase [flavin-containing] A (Rattus norvegicus, UniProt P21396).
T4 sequence (P21396 whole entry): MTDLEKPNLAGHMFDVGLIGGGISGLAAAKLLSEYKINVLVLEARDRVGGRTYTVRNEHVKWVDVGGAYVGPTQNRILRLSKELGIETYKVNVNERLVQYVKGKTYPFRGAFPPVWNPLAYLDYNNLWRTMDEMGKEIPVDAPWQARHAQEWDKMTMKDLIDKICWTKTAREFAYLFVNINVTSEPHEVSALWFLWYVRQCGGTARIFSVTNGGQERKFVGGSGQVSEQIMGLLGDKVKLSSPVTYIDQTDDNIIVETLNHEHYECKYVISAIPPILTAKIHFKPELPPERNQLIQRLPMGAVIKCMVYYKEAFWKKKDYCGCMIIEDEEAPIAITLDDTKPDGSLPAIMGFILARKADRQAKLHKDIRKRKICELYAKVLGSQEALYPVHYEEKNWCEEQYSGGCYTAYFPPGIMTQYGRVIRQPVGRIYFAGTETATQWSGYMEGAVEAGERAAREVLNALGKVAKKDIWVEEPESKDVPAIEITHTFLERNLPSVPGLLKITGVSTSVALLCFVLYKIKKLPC
Put plainly: Inhibition of Wistar rat liver mitochondrial MAO-A using […] as substrate after 1 hr by spectrophotometric analysis.

Some results are limits rather than exact numbers.

The IC50 is the concentration needed to halve the response being measured. Consider `Cc1ccc(/C=C2\Cc3cc(O)ccc3C2=O)cc1`, for which the half-maximal inhibitory concentration (IC50) is 3.22 µM in data set [1] and 0.0052 µM in data set [2]. Besides, the Ratio IC50 in data set [3] was 619.
For the compound `COc1ccc2c(c1)C(=O)/C(=C/c1ccccc1OC)O2`, in data set [4], the half-inhibitory concentration (IC50) amounted to 11.6 µM.
`Cc1cccc(/C=C2\Cc3cc(O)ccc3C2=O)c1`: the figures for the IC50 in data set [1] and in data set [2] were 0.86 µM and 0.052 µM, respectively. For the same compound, the Ratio IC50 in data set [3] was determined as 17.
For `C#CCN(C)Cc1ccccc1` [PARGYLINE], in data set [5], the Activity amounted to 1.7%.
On to `O=C1/C(=C/c2ccc(Cl)c(Cl)c2)Cc2cc(O)ccc21`, for which the IC50 was 0.235 µM in data set [1] and 0.014 µM in data set [2]. The Ratio IC50 in data set [3] stood at 17.
On to `O=C1/C(=C/c2cccc(Br)c2)Cc2cc(O)ccc21`, for which the Activity in data set [6] amounted to 50%; in data set [7], 99%. The figures for the half-inhibitory concentration (IC50) in data set [1] and in data set [2] were 0.131 µM and 0.013 µM, respectively. In data set [3], the Ratio IC50 amounted to 10.
As to `O=C1/C(=C/c2cccc(F)c2)Cc2cc(O)ccc21`, the IC50 in data set [1] is 0.458 µM; in data set [2], 0.084 µM. In addition, the Ratio IC50 in data set [3] came out at 5.5.
As for `COc1ccc2c(c1)C/C(=C\c1ccc(N(C)C)cc1)C2=O`, the half-maximal inhibitory concentration (IC50) in data set [1] came out at 11.5 µM; in data set [2] it was 0.06 µM. In addition, the Ratio IC50 in data set [3] turned out to be 192.
On to `O=C1/C(=C/c2cccc(Cl)c2)Cc2cc(O)ccc21`, for which the IC50 is 0.157 µM in data set [1] and 0.03 µM in data set [2]. For the same compound, the Ratio IC50 in data set [3] turned out to be 5.2.
The like results for `O=C1/C(=C/c2ccccc2)Cc2ccc(O)cc21` were, in that order, 0.44 µM, 2.42 µM and 0.2.
Turning to `CN(C)c1ccc(/C=C2\Cc3cc(O)ccc3C2=O)cc1`, the 50% inhibitory concentration (IC50) in data set [1] stood at 1.72 µM; in data set [2] it was 0.768 µM. In data set [3], the Ratio IC50 worked out at 2.2.
On to `O=C1/C(=C/c2ccccc2)Cc2ccccc21`, for which the IC50 was determined as 5.43 µM in data set [1] and 2.57 µM in data set [2]. The Ratio IC50 in data set [3] came to 2.1.
With `CC(C)c1ccc(/C=C2\Cc3cc(O)ccc3C2=O)cc1`, the IC50 amounted to 0.961 µM in data set [1] and 0.215 µM in data set [2]. Moreover, the Ratio IC50 in data set [3] was found to be 4.5.
For `CN(C)c1ccc(/C=C2\Cc3ccccc3C2=O)cc1` the same measures were 1.52 µM, 0.031 µM and 49.
Take `O=C1/C(=C/c2ccc(F)cc2)Cc2cc(O)ccc21`: the half-inhibitory concentration (IC50) in data set [1] was 0.679 µM; in data set [2], 0.047 µM. The Ratio IC50 in data set [3] was 14.
For `N#Cc1ccc(/C=C2\Cc3cc(O)ccc3C2=O)cc1` the same measures were 2.08 µM, 0.316 µM and 6.6.
For `COc1cccc(/C=C2\Cc3cc(O)ccc3C2=O)c1` the same measures were 1.19 µM, 0.471 µM and 2.5.
Turning to `COc1ccc2c(c1)C/C(=C\c1ccccc1)C2=O`, the IC50 in data set [2] amounted to 0.0092 µM. Besides, the Ratio IC50 in data set [3] is above 10900.
`O=C(/C=C/c1ccc(O)cc1)c1ccc(O)cc1O` [ISOLIQUIRITIGENIN] returned a half-inhibitory concentration (IC50) in data set [8] of 17.3 µM.
Consider `O=C1/C(=C/c2ccc(O)cc2)Cc2cc(O)ccc21`, for which the IC50 turned out to be 1.67 µM in data set [1] and 2.74 µM in data set [2]. Besides, the Ratio IC50 in data set [3] came to 0.6.
Turning to `N#Cc1cccc(/C=C2\Cc3cc(O)ccc3C2=O)c1`, the results for the IC50 in data set [1] and in data set [2] were 0.444 µM and 0.13 µM, respectively. Also, in data set [3], the Ratio IC50 was determined as 3.4.
`O=C1/C(=C/c2cccc(O)c2)Cc2cc(O)ccc21`: the half-inhibitory concentration (IC50) was 1.2 µM in data set [1] and 0.966 µM in data set [2]. Besides, the Ratio IC50 in data set [3] stood at 1.2.
As to `O=C1/C(=C/c2ccc(Cl)cc2)Cc2cc(O)ccc21`, the IC50 in data set [1] was 0.741 µM; in data set [2] it was 0.013 µM. Further, in data set [3], the Ratio IC50 is 57.
The like results for `O=C1/C(=C/c2ccccc2)Cc2cc(O)ccc21` were, in that order, 1.94 µM, 0.376 µM and 5.2.
For `O=C1/C(=C/c2ccc(Br)cc2)Cc2cc(O)ccc21` the same measures were 1.05 µM, 0.0053 µM and 198.
